Mdm2 MdmX PPI = human Mdm2/MdmX binding inhibition. 330,000 tested, 3% active. O15151+Q00987. SaOS-2 split-luciferase Mdm2/MdmX complementation, luminescence. inhibition, % at 8 µM;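 active means inhibition of at least 50% at 8 µM in the primary screen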
CHOP UPR activ = activators of apoptotic arm of unfolded protein response (CHOP); 330,000 tested, 0.34% active; activation, % at 10 µM; CHO-CHOP luciferase reporter, UPR activation, luminescence; percent of tunicamycin response over DMSO baseline; AID 449763;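 active means at 10 µM dose, activation of 40% or more, normalized to positive control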;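 further: 100% = tunicamycin at 10 µg/mL and 0% = DMSO alone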
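Material: CHO-CHOP cells, stable luciferase reporter of PERK-eIF2a-CHOP signalling; quantity: 500 reporter cells seeded per well; buffer or medium: F12 medium containing 10% fetal bovine serum; compound: one dose, 10 µM in 0.5% DMSO; incubation: 6 h compound treatment, 37 °C; measured by: Steady-Glo luciferase luminescence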
UPR XBP1 act = adaptive UPR (XBP1) activation; CHO-XBP1 luciferase reporter, IRE1-XBP1 UPR activation, luminescence; percent of tunicamycin response, DMSO as zero; activation, % at 20 µM; 330,000 tested, 0.33% active; AID 463104;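 active means versus positive control, 20 µM dose yields 30% or more activation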;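 further: 100% = tunicamycin at 10 µg/mL and 0% = DMSO only wells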
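Test system: CHO-XBP1 luciferase reporter cells | Buffer or medium: Serum-containing F12 medium, 10% FBS | Schedule: 6 h compound exposure at 37 °C, 5% CO2 | Detection: Steady-Glo luciferase glow luminescence, 10 min after reagent addition | Read-out basis: Activation, % of tunicamycin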
Dynein cargo inh = dynein cargo transport inhibition; z-score, hits read low; AID 1381; 3617.4 mouse cells, GR-EGFP nuclear translocation imaging; test concentration mostly 20 µM; stimulated with dexamethasone, 1 µM; active compounds read low; 220,000 tested, 0.47% active;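 active means plate z-score of nuclear minus cytoplasmic receptor signal below a set negative limit, without overly bright fluorescence or cell loss, cut at about -3.5 in these data, passing the limit was not always enough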;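 further: z-score of nuclear minus cytoplasmic ring GR-EGFP intensity difference per well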
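Buffer or medium: Induction medium lacking tetracycline, stripped serum | Also added: Dexamethasone agonist, 1.0 µM final, for 30 min | Timing: 48 h induction, 1 h compound, 30 min dex at 37 °C | Detection: Formaldehyde fixation, Hoechst nuclear stain, 10x automated fluorescence imaging | Measure: Nuclear versus cytoplasmic GR-EGFP signal, averaged per well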
Beta2AR agonist = agonists of human beta-2 adrenergic receptor inducing internalization; P07550; Am2.2-beta2AR cells, FAP receptor internalization, flow cytometry; response, % (test concentration not listed); 340,000 tested, 0.43% active;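 active means response above a set limit, near 3 SD of response in nonfluorescent compounds, cut at about 42% in these data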
MDM2 E3 inh = inhibitors of human Mdm2 E3 ubiquitin ligase; Q00987; cell-based MDM2 ubiquitination luciferase reporter, 2 h; 0 = plate control, 100 = twice control, blank-subtracted; signal enhancement, % at 5 µM; 210,000 tested, 0.11% active; AID 1230;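 active means signal enhancement of 30% or more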;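 further: luminescence tracks abundance of the self-degrading MDM2-luciferase fusion protein; higher signal means inhibition of MDM2 E3 ligase activity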
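Assay system: stable mammalian line carrying autodegrading MDM2–luciferase fusion reporter; amount: 2000 cells seeded into each well; buffer or medium: DMEM; benchmarks: plate control and blank wells; signal: luciferase luminescence; timing: 2 h compound exposure at 37 °C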
Mdm2 MdmX conf = confirmation of human Mdm2/MdmX interaction inhibitors | shares compounds with Mdm2 MdmX PPI | Mdm2-MdmX binding, luminescent assay | inhibition, % at 8 µM | 10,000 tested, 55% active; in the data active means inhibition above about 40%
Full FLuc ctr = inhibits full-length luciferase, flagging false Mdm2/MdmX hits | shares compounds with Mdm2 MdmX PPI | SaOS-2 full-length luciferase counterscreen, luminescence | inhibition, % at 8 µM | 6,200 tested, 77% active | AID 504607;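 active means mean inhibition at 8 µM reaching about 37%, which flags the compound as non-specific, limit read from the data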;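 further: p53-null SaOS-2 cells with luciferase driven by a doxycycline-inducible promoter; compound on cells about two nights before reading with doxycycline added after day one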
Starred values were filed as active, the others as inactive; / = not tested or not shown. In the library only some 3.7% were active in any assay of this set; here they are far more common.

SMILES	Mdm2 MdmX PPI	CHOP UPR activ	UPR XBP1 act	Dynein cargo inh	Beta2AR agonist	MDM2 E3 inh	Mdm2 MdmX conf	Full FLuc ctr
Cc1cccc(C(=O)CC(=O)c2cc(Cl)ccc2O)c1	62*	13	5	-1.6	8	15	58*	39*
Cc1ccnc(NC(=O)c2ccccc2NC(=O)c2ccc(Cl)cc2Cl)c1	64*	-1	5	/	-2	/	57*	66*
Cc1cc(C(F)(F)F)c(C#N)c(SCC(=O)Nc2nc3ccccc3s2)n1	66*	5	-1	-2	-40	-7	82*	142*
CN(C)/C=N/c1[nH]ncc1C#N	8	1	0	-0.11	2	-5	/	/
Cc1ccccc1N=C1Nc2ccccc2N[C@]12C[C@H]1CCC(=O)N3CC[C@@H](C2)[C@@H]13	/	/	/	/	9	/	/	/
CCCC(NC(=S)NCC1CCCO1)C12CC3CC(CC(C3)C1)C2 (stereo unspecified)	39	12	3	0.71	-3	-8	/	/
CCCCNC(=O)Oc1c(Br)cc2sc(=O)oc2c1Br	-42	-2	-1	-0.43	/	-9	/	/
N#CC1(Nc2cccc(Cl)c2)CCCC1	/	/	/	/	0	/	/	/
Cc1cc(C)nc(N/C(=N\S(=O)(=O)Cc2ccccc2)Nc2ccccc2Br)n1	52*	6	0	1.9	-15	-3	55*	104*
CCN(c1ccc(OC)cc1)c1ncnc2nc[nH]c12	63*	-2	-1	-0.0054	2	-15	66*	36*
O=C(N/N=C\c1ccc(O)c([N+](=O)[O-])c1)C1COc2ccccc2O1 (stereo unspecified)	9	0	1	-0.12	16	-2	/	/
CC1(C)CC(=O)C2=C(C1)NC(SCC(=O)Nc1ccccc1)=C(C#N)C21CCCCC1	35	4	-5	0.51	2	-6	/	/
NNC(=O)CS(=O)(=O)c1ccc(Cl)cc1	-6	0	-2	0.72	-6	-12	/	/
Cc1ccc(C)c(OCC(=O)N/N=C/c2c(C)nn(-c3ccccc3)c2Cl)c1C	51*	1	1	-0.19	-1	12	35	/
C#CCOCCOCCOCCNc1nc(N2CCN(C(=O)CCCCCCCCCCNC(=O)Cn3cc(C[C@@H](C)O)nn3)CC2)nc(N2CCN(C(=O)CCCCCCCCCCNC(=O)[C@H](CCCCN)n3cc(C[C@@H](C)CC)nn3)CC2)n1	93*	1	5	/	40	/	55*	55*
CC(=O)Nc1ccc(NC(=O)C(C)OC(=O)C2(c3ccccc3F)CCCC2)cc1 (stereo unspecified)	-1	2	-5	/	-3	/	/	/
COc1ccc(C(=O)Nc2ccc(C(=O)Nc3cccc(C)c3)cc2)cc1	56*	2	0	/	0	/	39	73*
COc1cc2cc(CN(CCc3cccc(C)c3)C(=S)NCCCN(C)C)c(=O)[nH]c2cc1OC	52*	0	-1	0.67	17	-3	26	/
COc1ccc(-c2nc(N)ncc2-c2ccccc2)c(O)c1	46	2	3	/	0	/	/	/
CCC1CCc2sc(C(=O)NCC(c3ccc(OC)cc3)N3CCCC3)cc2C1 (stereo unspecified)	50*	2	1	/	22	/	31	/
CCC1([N+](=O)[O-])COC(C=Cc2ccccc2)OC1 (stereo unspecified)	/	/	/	/	4	/	/	/
O=C(Nc1ccc(NC(=O)c2sc3ccccc3c2Cl)cc1)c1ccco1	77*	2	-1	0.62	-4	-8	30	46*
COc1ccc([C@]2(C(C)C)ON(c3ccccc3C(F)(F)F)C2=O)cc1	82*	2	-1	/	3	/	41*	51*
CC1=C([N+](=O)[O-])C(c2cccc(Br)c2)C2=C(N1)c1ccccc1C2=O (stereo unspecified)	74*	-2	17	-0.63	19	-12	66*	84*
CC(C)NC(=O)[C@H]1N2C(=O)c3ccccc3C2SC1(C)C (stereo partly specified)	-6	1	-3	/	-8	/	/	/
SMILES	Mdm2 MdmX PPI	CHOP UPR activ	UPR XBP1 act	Dynein cargo inh	Beta2AR agonist	MDM2 E3 inh	Mdm2 MdmX conf	Full FLuc ctr
COC(=O)C1=C(C)N(Cc2ccccc2)C(=NCCc2ccccn2)N[C@H]1c1cccc(F)c1	34	-1	-1	/	6	/	/	/
O=C(c1cc[n+]([O-])cc1)N1CCCC(N2CCN(c3cccc(C(F)(F)F)c3)CC2)C1 (stereo unspecified)	-11	-1	-2	/	-1	/	/	/
Cc1cc(N2CCCCC2)nc(NCc2ccccc2)n1	65*	-1	4	-1.3	-9	-14	45*	61*
CCN(CC)c1ccc(/C=N/n2nnnc2N)c(O)c1	48	3	5	0.47	11	-6	/	/
CCN(CC)CCNC(=O)c1ccc(NC(=O)c2cn(-c3ccccc3)nc2-c2cccs2)cc1	98*	5	7	-7.3*	20	-3	64*	53*
CCOc1ccc2c(c1)C(C)=CC(C)(C)N2S(=O)(=O)c1ccc(NC(C)=O)cc1	62*	5	22	/	20	/	58*	113*
CCOC(=O)c1c(C)oc2c1cc(O)c1ccccc12	-199	5	4	-0.69	-5	-13	/	/
COc1ccc(NC(=O)Cn2nnc(C(=O)Nc3ccc(F)c(Cl)c3)c2N)cc1	59*	2	1	/	-1	/	34	83*
Cc1ccc(-c2cc3c(N=O)c4ccccc4c-3n[nH]2)cc1	93*	-9	-6	0.9	5	-91	89*	46*
Cc1cccc(NC(=O)C(C)OC(=O)c2ccccc2NS(=O)(=O)c2cc(C)c(C)c([N+](=O)[O-])c2)c1 (stereo unspecified)	62*	-2	-4	0.71	4	-12	16	/
C#CCn1c(C)cc(C)c(S(=O)(=O)c2ccccc2)c1=O	-49	4	-5	1.4	1	-2	/	/
O=C(Nc1cccc(Cl)c1)c1ccc(NCCCN2CCOCC2)c([N+](=O)[O-])c1	30	2	-6	0.54	11	-12	/	/
CC(C)C[C@H](CO)N(Cc1ccccc1)S(=O)(=O)N(Cc1ccccc1)[C@@H](CO)CC(C)C	91*	3	25	/	25	/	10	/
CC(=O)N(CCCNC(=O)c1ccccc1)C(=O)c1ccccc1	-13	0	1	/	2	/	/	/

Screening data (PubChem)
